Test results taken from ChEMBL document CHEMBL3272012, “5-(Tetradecyloxy)-2-furancarboxylic acid and related hypolipidemic fatty acid-like alkyloxyarylcarboxylic acids” (J Med Chem, 1977).
Values belong to the compound of their own block, whether it stands above or below them.

Experiments:
[1] = system: Rattus norvegicus; assay: Hypolipidemic activity in Wistar rat assessed as reduction in plasma cholesterol level at 419 umol/kg/day administered through diet for 10 days; type: functional; conditions: 240 h
Summary of the method: (§1)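 Young male Wistar rats, 170-190 g initial weight, groups of six, given compound mixed thoroughly into Purina Lab Chow ad libitum for 4 or 10 days as stated. Daily dose calculated from food consumption and body weight. Bled by cardiac puncture at end of treatment; plasma cholesterol measured by automated procedure. Expressed as percent reduction versus simultaneous untreated control group; Student's t test.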

[2] = system: Rattus norvegicus; assay: Hypolipidemic activity in Wistar rat assessed as reduction in plasma triglyceride level at 419 umol/kg/day administered through diet for 10 days; type: functional; conditions: 240 h
Summary of the method: (§2)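 Young male Wistar rats (initial weight 170-190 g), groups of six, fed compound mixed into Purina Lab Chow ad libitum for 4 or 10 days; daily dose calculated from food consumption and body weight. Bled by cardiac puncture; plasma cholesterol and triglycerides by automated procedures; percent reduction versus simultaneous untreated controls, Student's t test.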

[3] = system: Rattus norvegicus; assay: Increase in cholesterol level in Wistar rat liver at 419 umol/kg/day administered through diet for 10 days; type: ADME, organism-based; conditions: in vivo, po, 240 h
Summary of the method: (§3)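 Male Wistar rats (170-190 g), six per group, given compound by admixture to lab chow ad libitum for 4 or 10 days, dose derived from food intake. Liver cholesterol determined by automated procedure, expressed as mg/g wet tissue, compared with an untreated control group by Student's t test.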

[4] = system: Rattus norvegicus; assay: Increase in liver weight in Wistar rat at 419 umol/kg/day administered through diet for 10 days; type: ADME, organism-based; conditions: in vivo, po, 240 h
Summary of the method: (§4)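 Male Wistar rats (170-190 g initial), groups of six, dosed via diet ad libitum for 4 or 10 days, daily dose from food consumption. Liver wet weight measured, expressed as g/100 g final body weight, compared with untreated controls run simultaneously.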

[5] = system: Rattus norvegicus; assay: Hypolipidemic activity in Wistar rat assessed as reduction in plasma cholesterol level at 505 umol/kg/day administered through diet for 4 days; type: functional; conditions: 96 h; summary of the method: as §1
[6] = system: Rattus norvegicus; assay: Hypolipidemic activity in Wistar rat assessed as reduction in plasma triglyceride level at 505 umol/kg/day administered through diet for 4 days; type: functional; conditions: 96 h
[7] = system: Rattus norvegicus; assay: Increase in liver weight in Wistar rat at 505 umol/kg/day administered through diet for 4 days; type: ADME, organism-based; conditions: in vivo, po, 96 h
[8] = system: Rattus norvegicus; assay: Hypolipidemic activity in Wistar rat assessed as reduction in plasma triglyceride level at 374 umol/kg/day administered through diet for 4 days; type: functional; conditions: 96 h; summary of the method: as §2
[9] = system: Rattus norvegicus; assay: Hypolipidemic activity in Wistar rat assessed as reduction in plasma cholesterol level at 374 umol/kg/day administered through diet for 4 days; type: functional; conditions: 96 h
Summary of the method: (§5)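 Young male Wistar rats, 170-190 g at start, in groups of six, given compound mixed into Purina Lab Chow ad libitum for 4 or 10 days as stated. Daily dose was calculated from food consumption and body weight. Plasma was taken by cardiac puncture at the end and cholesterol measured by automated procedure. Results are % reduction versus a concurrent untreated control group, with Student's t test.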

[10] = system: Rattus norvegicus; assay: Increase in liver weight in Wistar rat at 374 umol/kg/day administered through diet for 4 days; type: ADME, organism-based; conditions: in vivo, po, 96 h; summary of the method: as §4
[11] = system: Rattus norvegicus; assay: Hypolipidemic activity in Wistar rat assessed as reduction in plasma cholesterol level at 418 umol/kg/day administered through diet for 4 days; type: functional; conditions: 96 h; summary of the method: as §1
[12] = system: Rattus norvegicus; assay: Hypolipidemic activity in Wistar rat assessed as reduction in plasma triglyceride level at 418 umol/kg/day administered through diet for 4 days; type: functional; conditions: 96 h; summary of the method: as §2
[13] = system: Rattus norvegicus; assay: Increase in liver weight in Wistar rat at 418 umol/kg/day administered through diet for 4 days; type: ADME, organism-based; conditions: in vivo, po, 96 h; summary of the method: as §4
[14] = system: Rattus norvegicus; assay: Hypolipidemic activity in Wistar rat assessed as reduction in plasma triglyceride level at 491 umol/kg/day administered through diet for 4 days; type: functional; conditions: 96 h
[15] = system: Rattus norvegicus; assay: Hypolipidemic activity in Wistar rat assessed as reduction in plasma cholesterol level at 491 umol/kg/day administered through diet for 4 days; type: functional; conditions: 96 h; summary of the method: as §1
[16] = system: Rattus norvegicus; assay: Increase in liver weight in Wistar rat at 491 umol/kg/day administered through diet for 4 days; type: ADME, organism-based; conditions: in vivo, po, 96 h
[17] = system: Rattus norvegicus; assay: Hypolipidemic activity in Wistar rat assessed as reduction in plasma triglyceride level at 606 umol/kg/day administered through diet for 10 days; type: functional; conditions: 240 h
[18] = system: Rattus norvegicus; assay: Hypolipidemic activity in Wistar rat assessed as reduction in plasma cholesterol level at 606 umol/kg/day administered through diet for 10 days; type: functional; conditions: 240 h; summary of the method: as §2
[19] = system: Rattus norvegicus; assay: Increase in liver weight in Wistar rat at 606 umol/kg/day administered through diet for 10 days; type: ADME, organism-based; conditions: in vivo, po, 240 h
[20] = system: Rattus norvegicus; assay: Hypolipidemic activity in Wistar rat assessed as reduction in plasma triglyceride level at 456 umol/kg/day administered through diet for 10 days; type: functional; conditions: 240 h
[21] = system: Rattus norvegicus; assay: Hypolipidemic activity in Wistar rat assessed as reduction in plasma cholesterol level at 456 umol/kg/day administered through diet for 10 days; type: functional; conditions: 240 h; summary of the method: as §1
[22] = system: Rattus norvegicus; assay: Hypolipidemic activity in Wistar rat assessed as reduction in plasma cholesterol level at 439 umol/kg/day administered through diet for 4 days; type: functional; conditions: 96 h; summary of the method: as §1
[23] = system: Rattus norvegicus; assay: Hypolipidemic activity in Wistar rat assessed as reduction in plasma triglyceride level at 439 umol/kg/day administered through diet for 4 days; type: functional; conditions: 96 h; summary of the method: as §2
[24] = system: Rattus norvegicus; assay: Increase in liver weight in Wistar rat at 439 umol/kg/day administered through diet for 4 days; type: ADME, organism-based; conditions: in vivo, po, 96 h; summary of the method: as §4
[25] = system: Rattus norvegicus; assay: Hypolipidemic activity in Wistar rat assessed as reduction in plasma triglyceride level at 411 umol/kg/day administered through diet for 10 days; type: functional; conditions: 240 h
[26] = system: Rattus norvegicus; assay: Hypolipidemic activity in Wistar rat assessed as reduction in plasma cholesterol level at 411 umol/kg/day administered through diet for 10 days; type: functional; conditions: 240 h; summary of the method: as §5
[27] = system: Rattus norvegicus; assay: Hypolipidemic activity in Wistar rat assessed as reduction in plasma triglyceride level at 449 umol/kg/day administered through diet for 4 days; type: functional; conditions: 96 h
[28] = system: Rattus norvegicus; assay: Hypolipidemic activity in Wistar rat assessed as reduction in plasma cholesterol level at 449 umol/kg/day administered through diet for 4 days; type: functional; conditions: 96 h; summary of the method: as §1
[29] = system: Rattus norvegicus; assay: Increase in liver weight in Wistar rat at 449 umol/kg/day administered through diet for 4 days; type: ADME, organism-based; conditions: in vivo, po, 96 h
[30] = system: Rattus norvegicus; assay: Hypolipidemic activity in Wistar rat assessed as reduction in plasma cholesterol level at 381 umol/kg/day administered through diet for 4 days; type: functional; conditions: 96 h; summary of the method: as §5
[31] = system: Rattus norvegicus; assay: Hypolipidemic activity in Wistar rat assessed as reduction in plasma triglyceride level at 381 umol/kg/day administered through diet for 4 days; type: functional; conditions: 96 h
Summary of the method: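 Young male Wistar rats (170-190 g initial weight), groups of six, fed test compound mixed into Purina Lab Chow ad libitum; daily dose calculated from food consumption and body weight. Bled by cardiac puncture at end of treatment; plasma triglycerides measured by automated procedure. Results given as percent reduction versus a simultaneous untreated control group, with significance by Student's t test.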

[32] = system: Rattus norvegicus; assay: Increase in liver weight in Wistar rat at 381 umol/kg/day administered through diet for 4 days; type: ADME, organism-based; conditions: in vivo, po, 96 h
[33] = system: Rattus norvegicus; assay: Hypolipidemic activity in Wistar rat assessed as reduction in plasma triglyceride level at 430 umol/kg/day administered through diet for 4 days; type: functional; conditions: 96 h; summary of the method: as §2
[34] = system: Rattus norvegicus; assay: Hypolipidemic activity in Wistar rat assessed as reduction in plasma cholesterol level at 430 umol/kg/day administered through diet for 4 days; type: functional; conditions: 96 h; summary of the method: as §1
[35] = system: Rattus norvegicus; assay: Increase in liver weight in Wistar rat at 430 umol/kg/day administered through diet for 4 days; type: ADME, organism-based; conditions: in vivo, po, 96 h; summary of the method: as §4
[36] = system: Rattus norvegicus; assay: Increase in cholesterol level in Wistar rat liver at 430 umol/kg/day administered through diet for 4 days; type: ADME, organism-based; conditions: in vivo, po, 96 h; summary of the method: as §3
[37] = system: Rattus norvegicus; assay: Hypolipidemic activity in Wistar rat assessed as reduction in plasma cholesterol level at 489 umol/kg/day administered through diet for 4 days; type: functional; conditions: 96 h; summary of the method: as §1
[38] = system: Rattus norvegicus; assay: Hypolipidemic activity in Wistar rat assessed as reduction in plasma triglyceride level at 489 umol/kg/day administered through diet for 4 days; type: functional; conditions: 96 h

Activity [3]: 17%
Activity [4]: 5%
Structure (SMILES): CCCCCCCCCCCCCCCCOc1ccc(C(=O)O)cc1
inhibition in vivo at 419 µmol/kg [1]: 15%
inhibition in vivo at 419 µmol/kg [2]: 55%

Activity [7]: 4%
Structure (SMILES): CCCCCCCCCCCCOc1cccc(C(=O)OC)c1
inhibition in vivo at 505 µmol/kg [5]: 7%
inhibition in vivo at 505 µmol/kg [6]: 55%

Activity [10]: 0%
Structure (SMILES): CCCCCCCCCCCCCCCCOc1ccc(C(=O)CCC(=O)O)cc1
inhibition in vivo at 374 µmol/kg [8]: 42%
inhibition in vivo at 374 µmol/kg [9]: 15%

Activity [13]: 0%
Structure (SMILES): CCCCCCCCCCCCCCOc1ccc(C(=O)OCC)cc1Cl
inhibition in vivo at 418 µmol/kg [11]: 0%
inhibition in vivo at 418 µmol/kg [12]: 0%

Activity [16]: 0%
Structure (SMILES): CCCCCCCCCCCCCCOc1ccccc1C(=O)OC
inhibition in vivo at 491 µmol/kg [14]: 0%
inhibition in vivo at 491 µmol/kg [15]: 0%

Activity [19]: 2%
Structure (SMILES): CCCCCCc1ccc(C(=O)CC(=O)OC)cc1
inhibition in vivo at 606 µmol/kg [17]: 35%
inhibition in vivo at 606 µmol/kg [18]: 2%

Structure (SMILES): CCCCCCCCCCCCCCCCOc1ccccc1C(=O)CC(=O)OC
inhibition in vivo at 456 µmol/kg [20]: 23%
inhibition in vivo at 456 µmol/kg [21]: 10%

Activity [24]: 1%
Structure (SMILES): CCCCCCCCCCCCCCOc1ccc(C(=O)OCC)c(O)c1
inhibition in vivo at 439 µmol/kg [22]: 0%
inhibition in vivo at 439 µmol/kg [23]: 0%

Structure (SMILES): CCCCCCCCCCc1ccc(C(=O)CC(=O)OC)cc1
inhibition in vivo at 411 µmol/kg [25]: 69%
inhibition in vivo at 411 µmol/kg [26]: 30%

Activity [29]: 5%
Structure (SMILES): CCCCCCCCCCCCCCOc1ccc(C(=O)N(CC)CC)cc1
inhibition in vivo at 449 µmol/kg [27]: 0%
inhibition in vivo at 449 µmol/kg [28]: 0%

Activity [32]: 0%
Structure (SMILES): CCCCCCCCCCCCCCOc1c(Cl)cc(C(=O)OC)cc1Cl
inhibition in vivo at 381 µmol/kg [30]: 1%
inhibition in vivo at 381 µmol/kg [31]: 73%

Activity [35]: 8%
Activity [36]: 0%
Structure (SMILES): CCCCCCCCCCCCCCOc1ccc(C(=O)OC)o1
inhibition in vivo at 430 µmol/kg [33]: 67%
inhibition in vivo at 430 µmol/kg [34]: 32%

Structure (SMILES): CCCCCCCCCCCC(=O)Nc1ccc(C(=O)OCC)cc1
inhibition in vivo at 489 µmol/kg [37]: 0%
inhibition in vivo at 489 µmol/kg [38]: 0%
